Entries after “also recorded” stand apart in the source; their conditions may differ.

Results on 6 molecules are retold here after paper PMC4836388 (ACS chemical biology, 2015).

The subject of assay [1] is HIV-1BaL pseudovirus. As to the kind of experiment: single-round pseudoviral infection luciferase reporter assay. Particulars: for inhibition of pseudotyped HIV-1BaL infection by sulfhydryl reagent: reagent not removed. It is filed as cell-based. In general terms: In a reporter assay the amount or activity of a reporter protein is the signal.
Assay [2] relates to HIV-1BaL virions. Put plainly: sulfhydryl reagent treat/wash viral infection assay. It is filed as cell-based. The note with it: HOS cells.
The subject of assay [3] is pseudotyped HIV-1BaL virus. As to the kind of experiment: virolysis assay. The note with it: HIV-1BaL pseudotyped virions.
In assay [4] the test system is HIV-1BaL pseudovirus. Put plainly: 2G12 mechanism of action infection assay. It counts as cell-based. Particulars: ligand added after virus bound to cells at 4 °C. The procedure, abridged: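 HIV-1BaL.01 Env pseudovirus (pNL4-3.Luc+ R− E− backbone, made in HEK-293T, iodixanol-gradient purified) bound to prechilled HOS.T4.R5 cells (preseeded 24 h, 8000/well) 4 h at 4 °C. Cells washed twice cold, then exposed to serially diluted test antibody for 30 min steps at 4 °C and 23 °C, then 24 h at 37 °C. Medium wash; lysis at 48 h; luciferase (1 mM D-luciferin). Enfuvirtide control wells; triplicate; infection relative to virus without inhibitor.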

For assay [5], the system named is pseudotyped HIV-1BaL virions. Put plainly: protein inhibition of virolysis. The note with it: with 10 μM 1, 14 μM 2 or 50 μM 8 (EC80).

As to `O[C@@H](CS)[C@@H](O)CS` (racemic) [DTT, dithiothreitol], the “inhibition of pseudotyped HIV-1BaL infection by sulfhydryl reagent” value (“inhibition … by sulfhydryl reagent” for short) in assay [1] is “inhibit”. The “virus infectivity after reagent treatment and removal” value in assay [2] was “did not cause significant dose-dependent reduction”. As to `CC[C@H](C)[C@H](NC(=O)[C@@H](N)CCCNC(=N)N)C(=O)N[C@@H](CC(N)=O)C(=O)N[C@@H](CC(N)=O)C(=O)N[C@H](C(=O)N1C[C@@H](n2cc([C]34[CH]5[CH]6[CH]7[CH]3[Fe]6754389%10[CH]4[CH]3[CH]8[CH]9[CH]4%10)nn2)C[C@H]1C(=O)N[C@@H](Cc1c[nH]c2ccccc12)C(=O)N[C@@H](CO)C(=O)N[C@@H](CCC(=O)O)C(=O)N[C@@H](C)C(=O)N[C@@H](CCSC)C(=O)N[C@@H](CCSC)C(=O)NCCC(=O)N[C@@H](CCC(N)=O)C(=O)NCCC(=O)N[C@@H](CSC1CC(=O)N(CCC(=O)NCCCOCCOCCOCCCNC(=O)CCN2C(=O)CC(SC[C@H](NC(=O)CCNC(=O)[C@H](CCC(N)=O)NC(=O)CCNC(=O)[C@H](CCSC)NC(=O)[C@H](CCSC)NC(=O)[C@H](C)NC(=O)[C@H](CCC(=O)O)NC(=O)[C@H](CO)NC(=O)[C@H](Cc3c[nH]c4ccccc34)NC(=O)[C@@H]3C[C@H](n4cc([C]56[CH]7[CH]8[CH]9[CH]5[Fe]89765%10%11%12[CH]6[CH]5[CH]%10[CH]%11[CH]6%12)nn4)CN3C(=O)[C@@H](NC(=O)[C@H](CC(N)=O)NC(=O)[C@H](CC(N)=O)NC(=O)[C@@H](NC(=O)[C@@H](N)CCCNC(=N)N)[C@@H](C)CC)[C@@H](C)CC)C(N)=O)C2=O)C1=O)C(N)=O)[C@@H](C)CC` (stereo partly drawn) [1a], the “inhibition of HIV-1 infection (in words)” value in assay [1] (HIV-1BaL pseudotyped virions) is given as “powerful inhibitor of HIV-1 infection, comparable to 1”. Moreover, the “p24 release (in words)” value in assay [3] is “did not induce p24 release”. As to `NC(=O)CI` [IAAm, iodoacetamide], in assay [1], the “inhibition … by sulfhydryl reagent” value was “inhibit”. enfuvirtide [T20]: the “infection with six-helix bundle formation delayed by low temperature” value in assay [4] is “blocked infection”. In the case of `O=C(O)CCP(CCC(=O)O)CCC(=O)O` [TCEP, tris(2-carboxyethyl)phosphine], in assay [1], the “inhibition … by sulfhydryl reagent” value is on record as “inhibit”. In assay [2], the “virus infectivity after reagent treatment and removal” value is on record as “did not cause significant dose-dependent reduction”.

B1: cyanovirin-N: lectin that binds high-mannose glycans in the gp120 outer domain (protein, UniProt P81180 1-101, looked up)
Cyanovirin-N: LGKFSQTCYNSAIQGSVLTSTCERTNGGYNTSSIDLNSVIENVDGSLKWQPSNFIETCRNTQLAGSSELAAECKTRAQQFVSTKINLDDHIANIDGTLKYE
In the case of B1, the “inhibition of PTT-induced p24 release by protein ligand” value in assay [5] is “did not inhibit p24 release; also recorded: no inhibition of p24 release”.
